Activity calls are given as the source filed them. The rule behind the calls is not given here.
Assays:
Mus musculus [1] = experiment: Toxicity in overnight fasted ICR mouse assessed as hypoglycemia at 15 mg/kg, po measured at 30 to 180 mins; format: organism-based; conditions: in vivo
Method in brief: (§1)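 Male ICR mice, 10 weeks old, fasted overnight, in 3 groups (n = 6). Single oral dose in 0.5% CMC. Tail-vein blood glucose measured by strips at 0, 30, 60, 90, 120 and 180 min. Mean ± SEM, Student's t test.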

[2] = target: T1, Free fatty acid receptor 1 (Homo sapiens, UniProt O14842); experiment: Agonist activity at human FFA1 receptor expressed in CHO cells assessed as increase in intracellular calcium flux at 100 nM by FLIPR assay relative to control; format: functional, cell-based
Method in brief: (§2)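 CHO cells stably expressing human FFA1 (NM_005303), seeded at 15 K cells/well and grown 16 h at 37 °C, 5% CO2. Calcium flux read by FLIPR Tetra. Response = (A−B)/(C−B)×100, with B vehicle and C 10 μM γ-linolenic acid. Mean of three independent experiments.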

[3] = target: T1, Free fatty acid receptor 1; experiment: Agonist activity at human FFA1 receptor expressed in CHO cells assessed as increase in intracellular calcium flux by FLIPR assay; format: functional, cell-based; method in brief: as §2
[4] = 1-octanol-phosphate buffer partition coefficient, log D of the compound at 100 uM at pH 7.4 after 24 hrs by shake-flask method; format: physicochemical
Method in brief: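 Test compound at 100 μM final (from 10 mM DMSO stock) in 0.01 M phosphate buffer pH 7.4 and 1-octanol, shaken 700 rpm for 24 h, phases left 1 h to separate. Each phase analysed by HPLC in duplicate at 254 nm. LogD is the octanol/buffer peak-area ratio, corrected with two calibration points per compound per solvent. Three independent experiments.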

Mus musculus [5] = experiment: Antidiabetic activity in po dosed overnight fasted ICR mouse assessed as decrease in blood glucose level administered glucose 30 mins post compound treatment measured at 15 to 120 mins by OGTT; format: functional, organism-based
Method in brief: (§3)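 Male ICR mice, 10 weeks old, fasted 12 h and randomized (n = 6). Compound given orally at 10, 20 or 40 mg/kg in 0.5% CMC, with 30% glucose (3 g/kg) orally 30 min later. Tail blood glucose measured by test strips at −30, 0, 15, 30, 45, 60 and 120 min. Student's t test vs vehicle.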

Mus musculus [6] = experiment: Antidiabetic activity in overnight fasted STZ-induced type 2 diabetic C57BL/6 mouse model assessed as decrease in blood glucose level at 20 mg/kg, po administered glucose 30 mins post compound treatment measured at 15 to 120 mins by OGTT; format: functional, organism-based
Method in brief: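 Male C57BL/6 mice on 45% fat diet for 4 weeks, then STZ 80 mg/kg ip, then high-fat diet 4 more weeks. Mice with fasting glucose ≥11.1 mmol/L were used, fasted 12 h (n = 6). Oral dose in 0.5% CMC, with 20% glucose (2 g/kg) orally 30 min later. Strip glucose read at −30, 0, 15, 30, 45, 60 and 120 min.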

Mus musculus [7] = experiment: Toxicity in overnight fasted ICR mouse assessed as hypoglycemia at 40 mg/kg, po measured at 30 to 180 mins; format: organism-based; conditions: in vivo; method in brief: as §1
Mus musculus [8] = experiment: Antidiabetic activity in overnight fasted ICR mouse assessed as decrease in blood glucose level at 20 mg/kg, po administered glucose 30 mins post compound treatment measured at 15 to 120 mins by OGTT; format: functional, organism-based; method in brief: as §3

T1 sequence (O14842 whole entry): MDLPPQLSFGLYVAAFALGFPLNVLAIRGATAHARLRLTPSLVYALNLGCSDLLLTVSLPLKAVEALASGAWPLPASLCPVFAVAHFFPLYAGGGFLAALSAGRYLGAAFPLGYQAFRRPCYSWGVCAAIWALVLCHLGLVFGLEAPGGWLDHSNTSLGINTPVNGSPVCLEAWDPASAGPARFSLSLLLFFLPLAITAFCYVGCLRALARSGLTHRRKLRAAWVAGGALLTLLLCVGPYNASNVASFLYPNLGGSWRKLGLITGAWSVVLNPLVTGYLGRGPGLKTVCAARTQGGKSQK

Activity [2] [%]	EC50 [3] [nM]	logD at 24 h, 100 µM [4]	SMILES	further results
44.4	110	2.73	Cc1cc(OCCCO)cc(C)c1-c1cccc(COc2ccc(OCC(=O)O)c(F)c2)c1	–
48.7	104	3.15	COCCOc1cc(C)c(-c2cccc(COc3ccc(OCC(=O)O)c(F)c3)c2)c(C)c1	–
36.9	–	–	Cc1cc(OC(C)C)cc(C)c1-c1cccc(COc2ccc(OCC(=O)O)c(F)c2)c1	–
53.1	65.9	3.48	CCOc1cc(C)c(-c2cccc(COc3ccc(OCC(=O)O)c(F)c3)c2)c(C)c1	–
13.5	–	–	Cc1cc(OCC(=O)N(C)C)cc(C)c1-c1cccc(COc2ccc(OCC(=O)O)c(F)c2)c1	–
–	–	1.81	Cc1cc(OCCCS(C)(=O)=O)cc(C)c1-c1cccc(COc2ccc(OCC(=O)O)c(F)c2)c1	–
35.2	–	–	Cc1cc(OCC(C)C)cc(C)c1-c1cccc(COc2ccc(OCC(=O)O)c(F)c2)c1	–
41.6	–	–	CCCCOc1cc(C)c(-c2cccc(COc3ccc(OCC(=O)O)c(F)c3)c2)c(C)c1	–
58.4	49.7	3.2	COc1cc(C)c(-c2cccc(COc3ccc(OCC(=O)O)c(F)c3)c2)c(C)c1	–
47.9	106	3.64	CCCOc1cc(C)c(-c2cccc(COc3ccc(OCC(=O)O)c(F)c3)c2)c(C)c1	–
38	–	–	COCCCOc1cc(C)c(-c2cccc(COc3ccc(OCC(=O)O)c(F)c3)c2)c(C)c1	–

Further lines, the compound ahead of its results:

SMILES	Activity [2] [%]	EC50 [3] [nM]	logD at 24 h, 100 µM [4]	further results
COc1ccc(Cl)cc1C(=O)NCCc1ccc(S(=O)(=O)NC(=O)NC2CCCCC2)cc1 [GLYBURIDE]	–	–	–	Activity (Mus musculus [1]): Toxic
Cc1cc(OCc2cccc(-c3c(C)cc(OCCCS(C)(=O)=O)cc3C)c2)ccc1N(CC(=O)O)C(=O)c1ccccc1	2.57	–	–	–
Cc1cc(OCCCS(C)(=O)=O)ccc1-c1cccc(COc2ccc(OCC(=O)O)c(F)c2)c1	61.3	43.6	1.63	Activity (Mus musculus [5]): Dose-dependent effect; Activity (Mus musculus [6]): Active; Activity (Mus musculus [7]): Non-toxic
CC(=O)N(CC(=O)O)c1ccc(OCc2cccc(-c3c(C)cc(OCCCS(C)(=O)=O)cc3C)c2)cc1	36.3	–	–	–
Cc1cc(OCCCS(C)(=O)=O)cc(C)c1-c1cccc(COc2ccc(N(CC(=O)O)C(=O)c3ccccc3)cc2)c1	23.5	–	–	–
Cc1cc(OCCOCc2ccccc2)cc(C)c1-c1cccc(COc2ccc(OCC(=O)O)c(F)c2)c1	23.6	–	–	–
Cc1cc(OCC(=O)N2CCOCC2)cc(C)c1-c1cccc(COc2ccc(OCC(=O)O)c(F)c2)c1	18.4	–	–	–
Cc1cc(OCCCS(C)(=O)=O)cc(C)c1-c1cccc(COc2ccc(N(CC(=O)O)C(=O)c3ccoc3)cc2)c1	28.9	–	–	–
Cc1cc(OCc2ccccc2)cc(C)c1-c1cccc(COc2ccc(OCC(=O)O)c(F)c2)c1	26.4	–	–	–
Cc1cc(O)cc(C)c1-c1cccc(COc2ccc(OCC(=O)O)c(F)c2)c1	44.3	110	2.37	–
Cc1cc(OCCCS(C)(=O)=O)cc(C)c1-c1cccc(COc2ccc3c(c2)OC[C@H]3CC(=O)O)c1	–	–	2.43	Activity (Mus musculus [8]): Active; Activity (Mus musculus [6]): Active
CC(=O)N(CC(=O)O)c1ccc(OCc2cccc(-c3c(C)cc(OCCCS(C)(=O)=O)cc3C)c2)cc1C	18.4	–	–	–

From ChEMBL document CHEMBL3627655, “Design, synthesis and biological activity of phenoxyacetic acid derivatives as novel free fatty acid receptor 1 agonists” (Bioorg Med Chem, 2015)
